Experimental data as given in ChEMBL document CHEMBL1131139, “Synthesis and antibacterial activity of ketolides (6-O-methyl-3-oxoerythromycin derivatives): a new class of antibacterials highly potent against macrolide-resistant and -susceptible respiratory pathogens” (1998).
≈ marks a conversion by molar mass, not a printed value.

What was measured:
Type in all cases: functional
Staphylococcus aureus [1] = assay: In vitro inhibitory activity against Staphylococcus aureus (EryRc 011CB20)
How it was run: (§1)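 Two-fold agar dilution on Mueller-Hinton agar (pH 7.4). Inoculum from overnight plate cultures suspended in Mueller-Hinton broth, adjusted to 10^9 CFU/mL, diluted 1:200 and spotted by multipoint inoculator at about 10^4 CFU/spot. Plates incubated 37 °C for 20 h. MIC taken as lowest concentration with no visible growth.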

Staphylococcus aureus [2] = assay: In vitro inhibitory activity against Staphylococcus aureus (011UC4); how it was run: as §1
Escherichia coli = assay: In vitro inhibitory activity against Escherichia coli (250 UC5); how it was run: as §1
Haemophilus influenzae [3] = assay: In vitro inhibitory activity against Haemophilus influenzae (351HT3); how it was run: as §1
Streptococcus pyogenes = assay: In vitro inhibitory activity against Streptococcus pyogenes (02A1UC1); how it was run: as §1
Staphylococcus aureus [4] = assay: In vitro inhibitory activity against Staphylococcus aureus (EryRi 011GO25i); how it was run: as §1
Streptococcus pneumoniae [5] = assay: In vitro inhibitory activity against Streptococcus pneumoniae (032UC1); how it was run: as §1
Streptococcus pneumoniae [6] = assay: In vitro inhibitory activity against Streptococcus pneumoniae (EryRi 030SJ5i); how it was run: as §1
[7] = test system: Staphylococcus epidermidis; assay: In vitro inhibitory activity against Staphylococcus epidermidis (EryRi 012GO11i); how it was run: as §1
Streptococcus pneumoniae [8] = assay: In vitro inhibitory activity against Streptococcus pneumoniae (EryRc 030SJ1); how it was run: as §1
Haemophilus influenzae [9] = assay: In vitro inhibitory activity against Haemophilus influenzae (351CB12); how it was run: as §1

SMILES | MIC (Staphylococcus aureus [1]) | MIC (Staphylococcus aureus [2]) | MIC (Escherichia coli) | MIC (Haemophilus influenzae [3]) | MIC (Streptococcus pyogenes) | MIC (Staphylococcus aureus [4]) | MIC (Streptococcus pneumoniae [5]) | MIC (Streptococcus pneumoniae [6]) | MIC [7] | MIC (Streptococcus pneumoniae [8]) | MIC (Haemophilus influenzae [9])
CC[C@H]1OC(=O)[C@H](C)C(=O)[C@H](C)[C@@H](O[C@@H]2O[C@H](C)C[C@H](N(C)C)[C@H]2O)[C@](C)(OC)C[C@@H](C)/C(=N\OCCNCCN2CCCC2)[C@H](C)[C@@H](O)[C@]1(C)O | 40 µg/mL (≈ 53.8 µM) | 0.3 µg/mL (≈ 0.404 µM) | 40 µg/mL (≈ 53.8 µM) | 20 µg/mL (≈ 26.9 µM) | 0.04 µg/mL (≈ 0.0538 µM) | 1.2 µg/mL (≈ 1.62 µM) | 10 µg/mL (≈ 13.5 µM) | 1.2 µg/mL (≈ 1.62 µM) | 0.6 µg/mL (≈ 0.808 µM) | 0.6 µg/mL (≈ 0.808 µM) | 10 µg/mL (≈ 13.5 µM)
CC[C@H]1OC(=O)[C@H](C)C(=O)[C@H](C)[C@@H](O[C@@H]2O[C@H](C)C[C@H](N(C)C)[C@H]2O)[C@](C)(OC)C[C@@H](C)/C(=N\OCCNCc2ccccc2)[C@H](C)[C@@H](O)[C@]1(C)O | 40 µg/mL (≈ 54.4 µM) | 0.6 µg/mL (≈ 0.815 µM) | 40 µg/mL (≈ 54.4 µM) | 40 µg/mL (≈ 54.4 µM) | 0.6 µg/mL (≈ 0.815 µM) | 5 µg/mL (≈ 6.79 µM) | 0.15 µg/mL (≈ 0.204 µM) | 40 µg/mL (≈ 54.4 µM) | 5 µg/mL (≈ 6.79 µM) | 40 µg/mL (≈ 54.4 µM) | 40 µg/mL (≈ 54.4 µM)
CC[C@H]1OC(=O)[C@H](C)C(=O)[C@H](C)[C@@H](O[C@@H]2O[C@H](C)C[C@H](N(C)C)[C@H]2O)[C@](C)(OC)C[C@@H](C)/C(=N\OC[C@@H](N)C(=O)OC)[C@H](C)[C@@H](O)[C@]1(C)O | 40 µg/mL (≈ 56.8 µM) | 1.2 µg/mL (≈ 1.7 µM) | 40 µg/mL (≈ 56.8 µM) | 40 µg/mL (≈ 56.8 µM) | 0.6 µg/mL (≈ 0.852 µM) | 10 µg/mL (≈ 14.2 µM) | 0.6 µg/mL (≈ 0.852 µM) | 20 µg/mL (≈ 28.4 µM) | 2.5 µg/mL (≈ 3.55 µM) | 40 µg/mL (≈ 56.8 µM) | 40 µg/mL (≈ 56.8 µM)
CC[C@H]1OC(=O)[C@H](C)C(=O)[C@H](C)[C@@H](O[C@@H]2O[C@H](C)C[C@H](N(C)C)[C@H]2O)[C@](C)(OC)C[C@@H](C)/C(=N\OCCN2CCCCC2)[C@H](C)[C@@H](O)[C@]1(C)O | 40 µg/mL (≈ 56 µM) | 0.6 µg/mL (≈ 0.84 µM) | 40 µg/mL (≈ 56 µM) | 40 µg/mL (≈ 56 µM) | 0.15 µg/mL (≈ 0.21 µM) | 2.5 µg/mL (≈ 3.5 µM) | 10 µg/mL (≈ 14 µM) | 40 µg/mL (≈ 56 µM) | 0.6 µg/mL (≈ 0.84 µM) | 20 µg/mL (≈ 28 µM) | 20 µg/mL (≈ 28 µM)
CC[C@H]1OC(=O)[C@H](C)C(=O)[C@H](C)[C@@H](O[C@@H]2O[C@H](C)C[C@H](N(C)C)[C@H]2O)[C@](C)(OC)C[C@@H](C)/C(=N\O[C@H]2CCCNC2)[C@H](C)[C@@H](O)[C@]1(C)O | 40 µg/mL (≈ 58.3 µM) | 1.2 µg/mL (≈ 1.75 µM) | 40 µg/mL (≈ 58.3 µM) | 20 µg/mL (≈ 29.2 µM) | 0.3 µg/mL (≈ 0.437 µM) | 5 µg/mL (≈ 7.29 µM) | 0.3 µg/mL (≈ 0.437 µM) | 0.08 µg/mL (≈ 0.117 µM) | 2.5 µg/mL (≈ 3.64 µM) | 40 µg/mL (≈ 58.3 µM) | 2.5 µg/mL (≈ 3.64 µM)
CC[C@H]1OC(=O)[C@H](C)C(=O)[C@H](C)[C@@H](O[C@@H]2O[C@H](C)C[C@H](N(C)C)[C@H]2O)[C@](C)(OC)C[C@@H](C)C(=O)[C@H](C)[C@H]2N(CCCCc3ccnc4ccc(OC)cc34)C(=O)O[C@]12C | 40 µg/mL (≈ 48.4 µM) | 0.08 µg/mL (≈ 0.0968 µM) | 40 µg/mL (≈ 48.4 µM) | 1.2 µg/mL (≈ 1.45 µM) | 0.02 µg/mL (≈ 0.0242 µM) | 0.08 µg/mL (≈ 0.0968 µM) | 0.02 µg/mL (≈ 0.0242 µM) | 0.02 µg/mL (≈ 0.0242 µM) | 0.04 µg/mL (≈ 0.0484 µM) | 0.6 µg/mL (≈ 0.726 µM) | 1.2 µg/mL (≈ 1.45 µM)
CC[C@H]1OC(=O)[C@H](C)C(=O)[C@H](C)[C@@H](O[C@@H]2O[C@H](C)C[C@H](N(C)C)[C@H]2O)[C@](C)(OC)C[C@@H](C)/C(=N\OCCN2CCC2)[C@H](C)[C@@H](O)[C@]1(C)O | 40 µg/mL (≈ 58.3 µM) | 0.6 µg/mL (≈ 0.875 µM) | 40 µg/mL (≈ 58.3 µM) | 40 µg/mL (≈ 58.3 µM) | 0.04 µg/mL (≈ 0.0583 µM) | 2.5 µg/mL (≈ 3.64 µM) | 20 µg/mL (≈ 29.2 µM) | 2.5 µg/mL (≈ 3.64 µM) | 5 µg/mL (≈ 7.29 µM) | 0.3 µg/mL (≈ 0.437 µM) | 10 µg/mL (≈ 14.6 µM)
CC[C@H]1OC(=O)[C@H](C)C(=O)[C@H](C)[C@@H](O[C@@H]2O[C@H](C)C[C@H](N(C)C)[C@H]2O)[C@](C)(OC)C[C@@H](C)/C(=N\OCCN2CCOCC2)[C@H](C)[C@@H](O)[C@]1(C)O | 40 µg/mL (≈ 55.9 µM) | 1.2 µg/mL (≈ 1.68 µM) | 40 µg/mL (≈ 55.9 µM) | 40 µg/mL (≈ 55.9 µM) | 0.15 µg/mL (≈ 0.21 µM) | 10 µg/mL (≈ 14 µM) | 40 µg/mL (≈ 55.9 µM) | 20 µg/mL (≈ 27.9 µM) | 2.5 µg/mL (≈ 3.49 µM) | 5 µg/mL (≈ 6.98 µM) | 40 µg/mL (≈ 55.9 µM)
CC[C@H]1OC(=O)[C@H](C)C(=O)[C@H](C)[C@@H](O[C@@H]2O[C@H](C)C[C@H](N(C)C)[C@H]2O)[C@](C)(OC)C[C@@H](C)C(=O)[C@H](C)[C@H]2N(NCCCc3ccccc3)C(=O)O[C@]12C | 40 µg/mL (≈ 53.6 µM) | 0.08 µg/mL (≈ 0.107 µM) | 40 µg/mL (≈ 53.6 µM) | 1.2 µg/mL (≈ 1.61 µM) | 0.02 µg/mL (≈ 0.0268 µM) | 0.15 µg/mL (≈ 0.201 µM) | 0.02 µg/mL (≈ 0.0268 µM) | 0.15 µg/mL (≈ 0.201 µM) | 0.15 µg/mL (≈ 0.201 µM) | 5 µg/mL (≈ 6.7 µM) | 1.2 µg/mL (≈ 1.61 µM)
CC[C@H]1OC(=O)[C@H](C)C(=O)[C@H](C)[C@@H](O[C@@H]2O[C@H](C)C[C@H](N(C)C)[C@H]2O)[C@](C)(OC)C[C@@H](C)/C(=N\OC2CCNC2)[C@H](C)[C@@H](O)[C@]1(C)O (stereo not given in full) | 40 µg/mL (≈ 59.5 µM) | 0.15 µg/mL (≈ 0.223 µM) | 40 µg/mL (≈ 59.5 µM) | 10 µg/mL (≈ 14.9 µM) | 0.04 µg/mL (≈ 0.0595 µM) | 5 µg/mL (≈ 7.44 µM) | 0.02 µg/mL (≈ 0.0298 µM) | 40 µg/mL (≈ 59.5 µM) | 6 µg/mL (≈ 8.93 µM) | 10 µg/mL (≈ 14.9 µM) | 5 µg/mL (≈ 7.44 µM)
